pIC50, pKi: −log10 of the molar value. Activity calls are given as the source filed them. No rule for the calls is given here. Peptide text beside a SMILES is read from it. * marks the point of attachment. NH(4-amidinobenzyl) = N=C(N)c1ccc(CN*)cc1
How the values were obtained:
LNCaP = experiment: Antiproliferative activity against human LNCAP cells assessed as reduction in metabolic activity after 72 hrs by MTT assay; assay type: functional, cell-based
Summary of the method: (§1)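 Cells kept at 37°C, 5% CO2 in RPMI 1640 (DU145 with 5% FBS, 1500 cells/well; LNCaP with 10% FBS, 2500 cells/well) on poly-L-lysine coated plates. Peptides added 24 h after plating in fresh serum medium at 0, 1, 10, 25, 50, 75, 100, 250 µM for 72 h. MTT 1 mg/mL final for 4 h; formazan dissolved in 2-propanol HCl. Signal normalised to water vehicle; IC50 from dose-response curves.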

[1] = molecular target: T1, Proprotein convertase subtilisin/kexin type 6 (Homo sapiens, UniProt P29122); experiment: Inhibition of recombinant human PACE4 expressed in drosophila S2 cells using pyrGlu-Arg-Thr-Lys-Arg-7-amido-4-methylcoumarin as substrate after 60 mins by spectrofluorometry method; assay type: cell-based
T1 sequence (P29122 whole entry): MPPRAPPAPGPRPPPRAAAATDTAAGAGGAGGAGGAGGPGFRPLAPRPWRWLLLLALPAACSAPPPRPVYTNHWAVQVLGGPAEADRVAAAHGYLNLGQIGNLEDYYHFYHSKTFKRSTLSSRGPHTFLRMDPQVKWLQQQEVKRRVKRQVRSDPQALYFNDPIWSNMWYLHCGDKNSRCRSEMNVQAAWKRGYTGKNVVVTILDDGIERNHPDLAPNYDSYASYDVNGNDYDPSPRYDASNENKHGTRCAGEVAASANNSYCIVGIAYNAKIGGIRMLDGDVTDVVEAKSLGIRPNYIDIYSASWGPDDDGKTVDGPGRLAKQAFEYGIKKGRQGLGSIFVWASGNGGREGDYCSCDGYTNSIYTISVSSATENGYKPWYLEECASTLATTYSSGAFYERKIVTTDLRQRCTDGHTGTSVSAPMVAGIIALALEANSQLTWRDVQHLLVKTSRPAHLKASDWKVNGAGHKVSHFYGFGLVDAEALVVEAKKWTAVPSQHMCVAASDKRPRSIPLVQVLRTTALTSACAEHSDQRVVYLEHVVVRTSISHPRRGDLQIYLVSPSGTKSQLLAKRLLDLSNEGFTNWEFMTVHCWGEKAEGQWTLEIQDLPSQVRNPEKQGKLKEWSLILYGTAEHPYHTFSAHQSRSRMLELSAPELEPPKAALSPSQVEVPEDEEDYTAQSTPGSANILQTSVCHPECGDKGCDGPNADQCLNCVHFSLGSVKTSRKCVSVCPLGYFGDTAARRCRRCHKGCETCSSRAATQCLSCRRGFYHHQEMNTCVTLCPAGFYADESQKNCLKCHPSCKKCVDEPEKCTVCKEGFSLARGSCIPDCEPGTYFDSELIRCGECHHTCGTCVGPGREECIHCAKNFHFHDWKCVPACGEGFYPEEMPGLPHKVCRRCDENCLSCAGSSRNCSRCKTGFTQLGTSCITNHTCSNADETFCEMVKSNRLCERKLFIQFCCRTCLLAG
Summary of the method: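 Human recombinant purified PACE4 at 2 units/100 µL (20.18 nM), in 20 mM BisTris pH 6.5, 1 mM CaCl2, 1.8 mg/mL BSA. Substrate 100 µM, KM 4.035 µM. Inhibitor 1 nM to 10 µM; 60 min at 37°C. Fluorescence ex 370 / em 460 nm. Ki by Morrison tight-binding equation; three independent experiments, mean ± SD.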

Furin = Furin (Homo sapiens, UniProt P09958); experiment: Inhibition of recombinant human furin expressed in drosophila S2 cells using pyrGlu-Arg-Thr-Lys-Arg-7-amido-4-methylcoumarin as substrate after 60 mins by spectrofluorometry method; assay type: cell-based
Furin, sequence (P09958 whole entry): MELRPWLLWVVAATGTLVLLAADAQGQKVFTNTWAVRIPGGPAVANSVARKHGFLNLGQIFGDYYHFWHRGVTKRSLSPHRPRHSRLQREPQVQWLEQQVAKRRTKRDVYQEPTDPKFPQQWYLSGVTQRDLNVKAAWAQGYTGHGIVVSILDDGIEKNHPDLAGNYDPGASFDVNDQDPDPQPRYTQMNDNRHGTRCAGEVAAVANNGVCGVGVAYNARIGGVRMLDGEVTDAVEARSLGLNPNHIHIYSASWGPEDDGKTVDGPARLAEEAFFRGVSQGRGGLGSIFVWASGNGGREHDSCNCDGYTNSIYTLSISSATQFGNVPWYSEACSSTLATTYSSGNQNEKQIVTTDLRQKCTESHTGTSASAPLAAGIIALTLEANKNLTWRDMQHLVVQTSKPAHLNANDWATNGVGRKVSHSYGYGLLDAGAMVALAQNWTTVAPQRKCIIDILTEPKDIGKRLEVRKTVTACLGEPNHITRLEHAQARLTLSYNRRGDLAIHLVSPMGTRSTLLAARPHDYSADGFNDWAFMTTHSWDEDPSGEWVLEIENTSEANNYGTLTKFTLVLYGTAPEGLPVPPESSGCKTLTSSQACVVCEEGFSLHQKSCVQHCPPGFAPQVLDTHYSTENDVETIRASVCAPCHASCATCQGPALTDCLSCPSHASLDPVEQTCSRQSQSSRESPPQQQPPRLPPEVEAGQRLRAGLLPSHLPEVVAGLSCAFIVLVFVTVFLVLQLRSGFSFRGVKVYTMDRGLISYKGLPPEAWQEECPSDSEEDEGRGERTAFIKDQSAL
Summary of the method: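 Human recombinant purified furin at 2 units/100 µL (0.54 nM), in 100 mM HEPES pH 7.5, 1 mM CaCl2, 1 mM β-mercaptoethanol, 1.8 mg/mL BSA. His-containing peptides run instead in 20 mM BisTris pH 6.5 with the same additives. Substrate 100 µM, KM 5.04 µM. Inhibitor 1 nM to 10 µM; 60 min at 37°C. Fluorescence ex 370 / em 460 nm. Ki by Morrison equation; triplicate experiments, mean ± SD.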

DU-145 [2] = experiment: Antiproliferative activity against human DU145 cells assessed as reduction in metabolic activity after 72 hrs by MTT assay; assay type: functional, cell-based; conditions: DU-145, 72 h; summary of the method: as §1
Homo sapiens = organism: Homo sapiens; experiment: Selectivity index, ratio of Ki for recombinant human furin expressed in drosophila S2 cells to Ki for recombinant human PACE4 expressed in drosophila S2 cells; assay type: cell-based
Summary of the method: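 Ratio Ki(furin)/Ki(PACE4). […] PACE4 buffer was BisTris pH 6.5; furin buffer was HEPES pH 7.5, or BisTris pH 6.5 for His peptides. Ki fitted by Morrison equation from three independent experiments.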

DU-145 [3] = experiment: Antiproliferative activity against human DU145 cells assessed as reduction in metabolic activity at 25 to 100 uM after 72 hrs by MTT assay; assay type: functional, cell-based
Summary of the method: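 First-pass MTT screen of each library peptide on DU145 cells (RPMI 1640, 5% FBS, 1500 cells/well, poly-L-lysine plates). Peptides added 24 h after seeding at 25, 50 and 100 µM in fresh serum medium for 72 h. MTT 1 mg/mL for 4 h; 2-propanol HCl solubilisation. Activity normalised to water vehicle. Mean ± SEM of at least two independent experiments.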

| pIC50 (LNCaP) | pKi [1] | pKi (Furin) | pIC50 (DU-145 [2]) | SMILES | Ratio Ki (Homo sapiens) | Activity (DU-145 [3]) |
| --- | --- | --- | --- | --- | --- | --- |
| 4.22 | 7.85 | 7.93 | 4.43 | CC[C@H](C)[C@H](NC(=O)[C@H](CC(C)C)NC(=O)[C@@H](CC(C)C)NC(C)=O)C(=O)N[C@H](C(=O)N[C@@H](CCCNC(=N)N)C(=O)N[C@H](C(=O)N[C@@H](CCCCN)C(=O)NCc1ccc(C(=N)N)cc1)C(C)C)[C@@H](C)CC | 0.8 |  |
| 4.52 | 8.01 | 8.09 | 4.70 | CC[C@H](C)[C@H](NC(=O)[C@H](CC(C)C)NC(=O)[C@H](CC(C)C)NC(C)=O)C(=O)N[C@H](C(=O)N[C@@H](CCCNC(=N)N)C(=O)N[C@H](C(=O)N[C@@H](CCCCN)C(=O)NCc1ccc(C(=N)N)cc1)C(C)C)[C@@H](C)CC | 0.8 |  |
| 4.40 | 7.92 | 8.10 | 4.05 | CC(=O)N[C@@H](CC(=O)O)C(=O)N[C@@H](CC(C)C)C(=O)N[C@@H](CC(C)C)C(=O)N[C@@H](CC(C)C)C(=O)N[C@@H](CCCNC(=N)N)C(=O)N[C@H](C(=O)N[C@@H](CCCCN)C(=O)NCc1ccc(C(=N)N)cc1)C(C)C (Ac-DLLLRVK-{NH(4-amidinobenzyl)}) | 0.7 |  |
|  | 9.00 | 8.77 |  | CC(=O)N[C@@H](CC(C)C)C(=O)N[C@H](C(=O)N[C@@H](CC(C)C)C(=O)N[C@@H](CC(C)C)C(=O)N[C@@H](CCCNC(=N)N)C(=O)N[C@H](C(=O)N[C@@H](CCCCN)C(=O)NCc1ccc(C(=N)N)cc1)C(C)C)[C@@H](C)O (Ac-LTLLRVK-{NH(4-amidinobenzyl)}) | 1.7 | inactive |
|  | 8.70 | 8.70 |  | CC(=O)N[C@@H](CC(C)C)C(=O)N[C@H](C(=O)N[C@@H](CC(C)C)C(=O)N[C@@H](CC(C)C)C(=O)N[C@@H](CCCNC(=N)N)C(=O)N[C@H](C(=O)N[C@@H](CCCCN)C(=O)NCc1ccc(C(=N)N)cc1)C(C)C)C(C)C (Ac-LVLLRVK-{NH(4-amidinobenzyl)}) | 1 | inactive |
|  | 8.40 | 8.52 |  | CC(=O)N[C@@H](CC(C)C)C(=O)N[C@@H](Cc1ccc(O)cc1)C(=O)N[C@@H](CC(C)C)C(=O)N[C@@H](CC(C)C)C(=O)N[C@@H](CCCNC(=N)N)C(=O)N[C@H](C(=O)N[C@@H](CCCCN)C(=O)NCc1ccc(C(=N)N)cc1)C(C)C (Ac-LYLLRVK-{NH(4-amidinobenzyl)}) | 0.8 | inactive |
|  | 8.22 | 8.22 |  | CSCC[C@H](NC(C)=O)C(=O)N[C@@H](CC(C)C)C(=O)N[C@@H](CC(C)C)C(=O)N[C@@H](CC(C)C)C(=O)N[C@@H](CCCNC(=N)N)C(=O)N[C@H](C(=O)N[C@@H](CCCCN)C(=O)NCc1ccc(C(=N)N)cc1)C(C)C (Ac-MLLLRVK-{NH(4-amidinobenzyl)}) | 1 | inactive |
|  | 8.22 | 8.51 |  | CC(=O)N[C@@H](CC(N)=O)C(=O)N[C@@H](CC(C)C)C(=O)N[C@@H](CC(C)C)C(=O)N[C@@H](CC(C)C)C(=O)N[C@@H](CCCNC(=N)N)C(=O)N[C@H](C(=O)N[C@@H](CCCCN)C(=O)NCc1ccc(C(=N)N)cc1)C(C)C (Ac-NLLLRVK-{NH(4-amidinobenzyl)}) | 0.5 | inactive |
|  | 8.52 | 8.96 |  | CC(=O)N1CCC[C@H]1C(=O)N[C@@H](CC(C)C)C(=O)N[C@@H](CC(C)C)C(=O)N[C@@H](CC(C)C)C(=O)N[C@@H](CCCNC(=N)N)C(=O)N[C@H](C(=O)N[C@@H](CCCCN)C(=O)NCc1ccc(C(=N)N)cc1)C(C)C (Ac-PLLLRVK-{NH(4-amidinobenzyl)}) | 0.4 | inactive |
|  | 9.22 | 8.96 |  | CC(=O)N[C@@H](CCCNC(=N)N)C(=O)N[C@@H](CC(C)C)C(=O)N[C@@H](CC(C)C)C(=O)N[C@@H](CC(C)C)C(=O)N[C@@H](CCCNC(=N)N)C(=O)N[C@H](C(=O)N[C@@H](CCCCN)C(=O)NCc1ccc(C(=N)N)cc1)C(C)C (Ac-RLLLRVK-{NH(4-amidinobenzyl)}) | 1.8 | inactive |
